Assay outcomes from PubChem BioAssay.
KLK5 inh: human KLK5 protease inhibitors, primary screen, biochemical, 1536-well; recombinant hK5, fluorogenic AMC substrate cleavage; inhibition, % at 5 µM; 210,000 tested, 0.59% active; AID 873, 2007;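 active = inhibition of 40% or more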;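 also: 0% = enzyme controls without compound and 100% = no-enzyme blanks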
Target sequence (Q9Y337 67-293 limits assumed): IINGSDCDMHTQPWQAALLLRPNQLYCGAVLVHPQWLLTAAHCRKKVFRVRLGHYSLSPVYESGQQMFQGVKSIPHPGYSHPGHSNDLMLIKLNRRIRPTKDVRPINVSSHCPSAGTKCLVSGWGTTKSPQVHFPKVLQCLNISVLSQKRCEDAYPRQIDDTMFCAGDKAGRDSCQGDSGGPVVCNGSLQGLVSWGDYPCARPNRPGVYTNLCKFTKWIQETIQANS
Wee1 degr inh: Wee1 degradation inhibitors, primary screen, cell-based, HeLa, Wee1K328M-luciferase, luminescence. Wee1-like protein kinase (Homo sapiens), P30291. HeLa Luc-Wee1K328M stability; 100% = proteasome inhibitor MG132 effect. reporter increase, % at 5 µM. 220,000 tested, 1.2% active;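 active = activation above the mean of all tested compounds plus 3 SD, set per screening run, cut at about 8.8% in these data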;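 also: cells exposed to compound for 20 h before luminescence read; 0% = DMSO alone and 100% = MG132 at 30 µM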
Thrombin inh: human alpha-thrombin inhibitors, primary screen, counter-screen for coagulation protease inhibitor project, biochemical, 1536-well, fluorogenic AMC substrate; Boc-VPR-AMC fluorogenic substrate cleavage; inhibition, % at 5 µM; 220,000 tested, 0.26% active; AID 1046, 2008;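 active = inhibition at or above 40%; inactive = inhibition below 40%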;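 also: 0% = enzyme with no compound and 100% = wells without enzyme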
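Material: human alpha-thrombin protein. Incubation: reaction at ambient temperature. Technique: fluorescence of released AMC, ex 355 nm, em 460 nm. Control set: no-compound enzyme wells and no-enzyme blanks. Also added: Boc-VPR-AMC substrate, 15 µM final. Buffer or medium: pH 7.5 Tris (50 mM) with NaCl 150 mM, Tween 20 0.05%.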
Platelet DG rel: inhibitors of platelet dense granule secretion, primary screen, cell-based, MLPCN, human platelets. 300,000 tested, 0.22% active. human platelet-rich plasma, SFLLRN dense granule ATP release, luminescence. inhibition, %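 (compounds screened at 7.5 µM in platelet-rich plasma)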;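 active = mean replicate score, as percent of positive control, at or above 50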
FXIa inh 1536: human FXIa protease inhibitors, primary screen, biochemical, 1536-well; inhibition, % at 5 µM; Coagulation factor XI (Homo sapiens), P03951; 220,000 tested, 0.14% active; purified FXIa, Boc-Glu-Ala-Arg-AMC fluorogenic substrate;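 active = inhibition of at least 40%; inactive = inhibition below 40%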;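 also: fluorescence of freed AMC excited at 355 nm; 0% = enzyme without compound and 100% = no enzyme blank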
FXIIa inh 1536: human FXIIa protease inhibitors, primary screen, biochemical, 1536-well; 220,000 tested, 0.3% active; Coagulation factor XII (Homo sapiens), P00748; inhibition, % at 5 µM; purified FXIIa, Boc-QGR-AMC fluorogenic substrate, 2 h; in the data active = inhibition above about 40%;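 also: 0% = enzyme with no compound and 100% = blank without enzyme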
Wee1 stab conf: Wee1 degradation inhibitors, confirmation, cell-based, HeLa, Wee1K328M-luciferase, luminescence, triplicate. shares compounds with Wee1 degr inh. HeLa Luc-Wee1K328M degradation; vehicle 0%, proteasome-blocked wells 100%. activation, % at 5 µM. 1,100 tested, 4% active. AID 1410, 2008; in the data active = activation above about 8.9%
Numbers without * were called inactive; · = no result shown. Shown are actives, neighbours in structure and some others; about 1.8% of the full set was active somewhere.

SMILES	KLK5 inh	Wee1 degr inh	Thrombin inh	Platelet DG rel	FXIa inh 1536	FXIIa inh 1536	Wee1 stab conf
CCOC(=O)C1CCCN(S(=O)(=O)CCNC(=O)c2ccc(F)cc2)C1 (stereo not drawn)	·	·	·	19	·	·	·
Cc1ccc2c(COC(=O)c3n[nH]c4ccccc34)cc(=O)oc2c1	-3	14*	-9	-10	4	6	-1
O=C(/C=C/c1cccnc1)/C=C/c1cccnc1	-8	18*	-6	·	-6	7	22*
Cc1ccc(C(=O)NC2=NCCS2)cc1	4	16*	-1	7	2	13	-3
Cc1ccc(CN2CCNC(=O)C2CC(=O)N(C)C2CCOCC2)cc1 (stereo not drawn)	·	·	·	-6	·	·	·
CN(Cc1nc(-c2cnccn2)no1)CC(O)c1ccccc1 (stereo not drawn)	·	12*	1	-9	2	9	3
Cc1cc(C)n(-c2cccc(Cl)c2C#N)n1	5	13*	1	5	3	11	-4
CC1=C(C(=O)Nc2ccc(Cl)cc2)C2(CCCCC2)C(C(N)=O)C(=S)N1 (stereo not drawn)	-16	0	1	6	19	26	·
CC(C)CCN1CCN(Cc2ccc(C#CCCO)cc2)CC1CCO (stereo not drawn)	·	1	-1	-4	1	14	·
CCOC(=O)Cc1csc(NC(=O)C2CCCN(S(=O)(=O)c3cnc[nH]3)C2)n1 (stereo not drawn)	-10	0	0	·	8	17	·
CCc1nn(CC(=O)NCCCN2CCN(CC)CC2)c(=O)c2cc3occc3n12	·	·	·	-2	·	·	·
O=S(=O)(Nc1ccccc1Cl)c1ccc(F)cc1	-1	-1	-5	-4	-2	11	·
CCNS(=O)(=O)c1ccc2c(c1)n(C)c(=O)n2C	-19	-1	16	-7	-11	-2	·
CCCCCc1nc2c(=O)[nH]c3ccccc3c2o1	4	0	-4	5	-6	4	·
Cc1ccc(OC(=O)c2oc3ccc(F)cc3c2C)c(C)c1	-7	-1	3	-9	0	14	·
Cc1csc(SCC(=O)Nc2cc(S(=O)(=O)N3CCCC3)ccc2Cl)n1	3	13*	0	-7	1	11	1
Cc1nn(-c2ccccc2)c(Cl)c1/C=N/NC(=O)c1cccnc1	-10	3	-2	-8	5	0	·
CCc1ccccc1NS(=O)(=O)c1cc2c3c(c1)CCN3C(=O)CC2	·	·	·	3	·	·	·
CN(Cc1c(F)cccc1Cl)C(=O)C1CC(=O)N(CCc2ccccc2)C1 (stereo not drawn)	2	12*	-13	-3	-4	9	2
C#CCN(CC=C)C(=O)CCc1nnc(COc2ccccc2)o1	2	16*	-6	-4	-2	10	4
CCCc1nc2n[nH]c(N)c2c2c1CCCC2	-31	1	0	·	15	16	·
Clc1cccc(NCc2ccccc2)n1	-3	27*	3	-3	0	9	-1
Cc1csc(NC(=O)c2ccco2)c1C(=O)c1ccccc1	1	12*	-10	8	-1	8	1
COc1ccc(CN2CCNC(=O)C2CC(=O)N(C)CC2CCOCC2)cc1OC (stereo not drawn)	·	·	·	6	·	·	·
N/C(=N\OC(=O)c1ccco1)c1ccc(Br)cc1	5	15*	-15	·	7	4	1
SMILES	KLK5 inh	Wee1 degr inh	Thrombin inh	Platelet DG rel	FXIa inh 1536	FXIIa inh 1536	Wee1 stab conf
COc1ccc(C(C(=O)Nc2ccc(C(C)C)cc2)N(Cc2ccco2)C(=O)CC2NC(=O)NC2=O)cc1 (stereo not drawn)	-10	16*	-1	14	-2	4	4
Cc1ccc2oc(C(Cl)(Cl)Cl)cc(=O)c2c1	4	0	-1	-1	6	7	·
CC(C)(C)C(=O)OCc1nc(-c2ccc(C(F)(F)F)cc2)cs1	8	4	-2	10	7	6	·
COc1ccc(-c2cc(=O)oc3cc(OCC(C)=O)ccc23)cc1	-18	17*	-4	11	1	5	1
C=C(C)Cn1c(SCC(=O)N/N=C/c2cccc(O)c2)nc2ccccc2c1=O	-6	1	-15	4	-2	11	·
O=C1CCc2cc(S(=O)(=O)NC(Cc3ccccc3)C(=O)NC3CCCCC3)ccc2N1 (stereo not drawn)	15	28*	0	0	-4	0	0
COc1ccc(C(=O)NCCCn2ccnc2)cc1[N+](=O)[O-]	5	18*	2	6	1	12	-1
CCN(CC)S(=O)(=O)c1ccc(N2CCN(C)CC2)c(NC(=O)Nc2ccc(C)cc2)c1	·	·	·	1	·	·	·
Cc1ccccc1-c1noc(-c2ccc(O)cc2)n1	1	11*	-1	100*	4	5	6
Cn1c(O)c(C2=c3ccccc3=NC2=O)sc1=Nc1ccc(Cl)cc1	-2	13*	1	-3	4	7	3
